How the values were obtained:
[1] = biological target: T1, Receptor tyrosine-protein kinase erbB-2 (Homo sapiens, UniProt P04626); experiment: Inhibition of human recombinant cytoplasmic HER2 kinase expressed in Sf9 cells
[2] = biological target: Epidermal growth factor receptor (Homo sapiens, UniProt P00533)
NCI-N87 [3] = experiment: Antiproliferative activity against human N87 cells; format: functional, cell-based
Liver = experiment: Metabolic stability in mouse liver microsomes assessed as rate of metabolism per mg protein at 3 uM after 10 mins; format: ADME, Microsome
How it was run: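 Test compound at 3 µM incubated 10 min with mouse liver microsomes plus NADPH. Rate of metabolism expressed as nmol min⁻¹ mg protein⁻¹.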

A2780 = experiment: Antiproliferative activity against human A2780 cells; format: functional, cell-based
MAP kinase p38 = MAP kinase p38 (Homo sapiens, UniProt O15264+Q15759+Q16539+P53778); experiment: Inhibition of p38 kinase; format: protein assay
How it was run: (§1)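 Kinase panel values are IC50s reported as the mean of at least three determinations, with variability around the mean under 15%.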

[4] = biological target: Hepatocyte growth factor receptor (Homo sapiens, UniProt P08581); experiment: Inhibition of Met kinase; how it was run: as §1
[5] = Plasma concentration in BALB/C mouse at 50 mg/kg, po after 4 hrs; format: ADME, organism-based; set-up: dose 50 mg/kg, route oral
How it was run: (§2)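 Single oral 50 mg/kg dose in male Balb/C mice. AUC taken over 4 h, and plasma concentration measured at 4 h.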

[6] = Permeability across Caco-2 cell membrane; format: ADME, cell-based; conditions: human, read-out: permeability
[7] = Fraction unbound (%) ligand in mouse serum at 10 uM by equilibrium dialysis; format: ADME, cell-free, Plasma
[8] = biological target: T1, Receptor tyrosine-protein kinase erbB-2; experiment: Inhibition of HER2 phosphorylation in human N87 cells; format: cell-based; conditions: NCI-N87
How it was run: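 N87 human gastric carcinoma cells, which overexpress EGFR and HER2, were exposed to a range of compound concentrations for 1 h. Cell lysates were then Western blotted with anti-phosphotyrosine and anti-HER2 antibodies to follow HER2 phosphorylation.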

NCI-N87 [9] = experiment: Antitumor activity against human N87 cells xenografted athymic mouse at 240 mg/kg, sc QD for 14 days; format: functional; conditions: NCI-N87, po, 336 h, read-out: TGI, in the assay text read “po QD” for “sc QD”
How it was run: (§3)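 Tumor cells were implanted subcutaneously in athymic mice and staged to about 100 mg before dosing, with drug given orally. […] Probability was assessed for median tumor weight at the end of treatment.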

NCI-N87 [10] = experiment: Antitumor activity against human N87 cells xenografted athymic mouse at 60 mg/kg, sc QD for 14 days; format: functional; conditions: NCI-N87, po, 336 h, read-out: TGI, in the assay text read “po QD” for “sc QD”; how it was run: as §3
NCI-N87 [11] = experiment: Antitumor activity against human N87 cells xenografted athymic mouse at 30 mg/kg, sc QD for 14 days; format: functional; conditions: NCI-N87, po, 336 h, read-out: TGI, in the assay text read “po QD” for “sc QD”; how it was run: as §3
[12] = biological target: Tyrosine-protein kinase Lck (Homo sapiens, UniProt P06239); experiment: Inhibition of LCK kinase
Tyrosine-protein kinase Lck, sequence (P06239 whole entry): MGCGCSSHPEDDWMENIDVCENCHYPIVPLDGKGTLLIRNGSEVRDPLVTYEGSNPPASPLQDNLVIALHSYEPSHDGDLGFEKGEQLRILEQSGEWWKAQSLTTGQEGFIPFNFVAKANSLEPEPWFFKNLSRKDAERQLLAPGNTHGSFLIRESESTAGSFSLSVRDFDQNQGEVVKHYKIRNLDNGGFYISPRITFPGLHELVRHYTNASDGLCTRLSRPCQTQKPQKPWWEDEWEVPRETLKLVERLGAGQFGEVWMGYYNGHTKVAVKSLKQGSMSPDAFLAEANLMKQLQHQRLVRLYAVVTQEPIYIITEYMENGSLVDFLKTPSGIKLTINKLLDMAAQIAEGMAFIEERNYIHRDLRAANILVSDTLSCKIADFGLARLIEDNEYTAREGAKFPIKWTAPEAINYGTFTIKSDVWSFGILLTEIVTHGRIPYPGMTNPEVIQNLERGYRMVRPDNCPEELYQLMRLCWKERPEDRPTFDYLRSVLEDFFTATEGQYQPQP
How it was run: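 IC50 is the mean of at least three determinations, with variability around the mean below 15%.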

[13] = Antitumor activity against human GEO cells xenografted athymic mouse at 120 mg/kg, sc QD for 21 days; format: functional; conditions: po, 504 h, read-out: TGI, in the assay text read “po QD” for “sc QD”; how it was run: as §3
[14] = Antitumor activity against human GEO cells xenografted athymic mouse at 60 mg/kg, sc QD for 21 days; format: functional; conditions: po, 504 h, read-out: TGI, in the assay text read “po QD” for “sc QD”; how it was run: as §3
[15] = biological target: Vascular endothelial growth factor receptor 2 (Homo sapiens, UniProt P35968); experiment: Inhibition of VEGFR2; how it was run: as §1
Vascular endothelial growth factor receptor 2, sequence (P35968 whole entry): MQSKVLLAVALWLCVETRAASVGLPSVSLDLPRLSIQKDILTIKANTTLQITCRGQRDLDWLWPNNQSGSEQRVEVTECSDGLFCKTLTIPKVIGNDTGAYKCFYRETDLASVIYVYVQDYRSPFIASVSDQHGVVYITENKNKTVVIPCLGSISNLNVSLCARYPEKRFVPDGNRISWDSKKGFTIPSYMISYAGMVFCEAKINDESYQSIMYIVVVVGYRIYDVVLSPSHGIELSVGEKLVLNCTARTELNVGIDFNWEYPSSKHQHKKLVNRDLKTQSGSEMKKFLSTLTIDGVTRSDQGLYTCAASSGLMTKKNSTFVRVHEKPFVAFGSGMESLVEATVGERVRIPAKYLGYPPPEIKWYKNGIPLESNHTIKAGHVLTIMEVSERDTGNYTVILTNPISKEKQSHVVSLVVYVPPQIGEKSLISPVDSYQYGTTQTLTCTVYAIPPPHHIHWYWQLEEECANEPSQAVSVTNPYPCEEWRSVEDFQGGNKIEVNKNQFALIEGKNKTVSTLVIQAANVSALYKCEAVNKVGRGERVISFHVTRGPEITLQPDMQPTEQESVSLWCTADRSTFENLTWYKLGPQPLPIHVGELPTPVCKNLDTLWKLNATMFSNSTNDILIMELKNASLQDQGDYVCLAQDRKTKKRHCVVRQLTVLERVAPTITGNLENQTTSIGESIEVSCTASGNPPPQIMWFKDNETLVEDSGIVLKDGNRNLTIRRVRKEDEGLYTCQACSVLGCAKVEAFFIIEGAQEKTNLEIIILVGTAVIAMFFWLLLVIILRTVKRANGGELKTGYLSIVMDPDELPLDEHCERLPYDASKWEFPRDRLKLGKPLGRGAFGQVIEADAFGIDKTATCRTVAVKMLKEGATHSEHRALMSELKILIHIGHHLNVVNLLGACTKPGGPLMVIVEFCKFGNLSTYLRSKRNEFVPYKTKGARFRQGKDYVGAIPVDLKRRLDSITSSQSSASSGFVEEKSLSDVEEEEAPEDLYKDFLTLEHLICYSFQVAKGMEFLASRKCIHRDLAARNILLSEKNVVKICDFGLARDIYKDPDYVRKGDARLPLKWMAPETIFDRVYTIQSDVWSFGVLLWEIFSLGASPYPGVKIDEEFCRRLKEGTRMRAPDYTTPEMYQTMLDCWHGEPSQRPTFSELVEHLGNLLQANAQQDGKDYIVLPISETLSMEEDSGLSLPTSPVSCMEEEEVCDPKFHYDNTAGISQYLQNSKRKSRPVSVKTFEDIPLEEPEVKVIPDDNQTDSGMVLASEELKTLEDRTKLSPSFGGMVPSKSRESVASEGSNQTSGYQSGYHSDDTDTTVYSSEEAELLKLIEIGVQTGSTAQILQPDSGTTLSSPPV

[16] = Antitumor activity against human GEO cells xenografted athymic mouse at 240 mg/kg, sc QD for 21 days; format: functional; conditions: po, 504 h, read-out: TGI, in the assay text read “po QD” for “sc QD”; how it was run: as §3
Mus musculus [17] = experiment: Toxicity in mouse at 240 mg/kg, po; conditions: in vivo
NCI-N87 [18] = experiment: Antitumor activity against human N87 cells xenografted athymic mouse at 120 mg/kg, sc QD for 14 days; format: functional; conditions: NCI-N87, po, 336 h, read-out: TGI, in the assay text read “po QD” for “sc QD”; how it was run: as §3
Mus musculus [19] = experiment: Toxicity in mouse assessed as wieght loss at 240 mg/kg, po; conditions: in vivo
[20] = Antitumor activity against human GEO cells xenografted athymic mouse at 30 mg/kg, sc QD for 21 days; format: functional; conditions: po, 504 h, read-out: TGI, in the assay text read “po QD” for “sc QD”; how it was run: as §3
[21] = Inhibition of PKA; set-up: species or system Homo sapiens
How it was run: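 IC50 values are means of at least three determinations, with variability around the mean under 15%.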

Mus musculus [22] = experiment: AUC in BALB/C mouse at 50 mg/kg, po after 4 hrs; format: ADME, organism-based, Plasma; set-up: time < 4 hr, dose 50 mg/kg, route oral; conditions: in vivo; how it was run: as §2
HT-29 = experiment: Antiproliferative activity against human HT29 cells

Epidermal growth factor receptor, sequence (P00533 whole entry): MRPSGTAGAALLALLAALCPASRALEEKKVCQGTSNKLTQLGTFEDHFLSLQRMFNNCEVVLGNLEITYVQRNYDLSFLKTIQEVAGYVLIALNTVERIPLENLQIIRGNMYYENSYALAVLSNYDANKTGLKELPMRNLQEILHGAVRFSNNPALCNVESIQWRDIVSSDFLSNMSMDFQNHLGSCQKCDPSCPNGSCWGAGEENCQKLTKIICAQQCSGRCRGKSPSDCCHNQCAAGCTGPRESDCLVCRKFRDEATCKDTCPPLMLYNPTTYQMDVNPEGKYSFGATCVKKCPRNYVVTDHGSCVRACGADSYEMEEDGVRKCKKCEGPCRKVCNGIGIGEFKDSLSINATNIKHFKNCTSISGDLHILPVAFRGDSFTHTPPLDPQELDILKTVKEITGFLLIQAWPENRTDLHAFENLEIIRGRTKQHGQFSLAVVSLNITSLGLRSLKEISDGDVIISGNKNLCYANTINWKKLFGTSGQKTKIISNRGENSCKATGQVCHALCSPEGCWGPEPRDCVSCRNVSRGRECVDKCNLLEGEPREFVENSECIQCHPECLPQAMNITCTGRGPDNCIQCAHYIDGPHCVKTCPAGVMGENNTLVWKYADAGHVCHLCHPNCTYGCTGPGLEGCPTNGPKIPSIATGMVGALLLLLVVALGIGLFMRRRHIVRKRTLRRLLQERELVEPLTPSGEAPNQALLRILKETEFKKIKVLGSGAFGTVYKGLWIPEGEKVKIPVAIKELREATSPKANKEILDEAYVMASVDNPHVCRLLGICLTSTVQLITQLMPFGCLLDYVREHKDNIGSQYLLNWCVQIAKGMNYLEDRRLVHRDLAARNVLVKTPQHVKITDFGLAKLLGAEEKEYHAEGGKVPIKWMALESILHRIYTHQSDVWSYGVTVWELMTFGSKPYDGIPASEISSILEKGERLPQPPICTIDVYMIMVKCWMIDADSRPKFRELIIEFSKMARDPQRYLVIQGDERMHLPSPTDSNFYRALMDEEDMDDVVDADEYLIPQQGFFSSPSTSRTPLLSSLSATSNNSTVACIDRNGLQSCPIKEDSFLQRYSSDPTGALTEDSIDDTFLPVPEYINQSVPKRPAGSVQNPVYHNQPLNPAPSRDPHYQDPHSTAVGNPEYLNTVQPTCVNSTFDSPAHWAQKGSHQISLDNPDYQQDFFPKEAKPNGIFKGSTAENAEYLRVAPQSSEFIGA
T1 sequence (P04626 whole entry): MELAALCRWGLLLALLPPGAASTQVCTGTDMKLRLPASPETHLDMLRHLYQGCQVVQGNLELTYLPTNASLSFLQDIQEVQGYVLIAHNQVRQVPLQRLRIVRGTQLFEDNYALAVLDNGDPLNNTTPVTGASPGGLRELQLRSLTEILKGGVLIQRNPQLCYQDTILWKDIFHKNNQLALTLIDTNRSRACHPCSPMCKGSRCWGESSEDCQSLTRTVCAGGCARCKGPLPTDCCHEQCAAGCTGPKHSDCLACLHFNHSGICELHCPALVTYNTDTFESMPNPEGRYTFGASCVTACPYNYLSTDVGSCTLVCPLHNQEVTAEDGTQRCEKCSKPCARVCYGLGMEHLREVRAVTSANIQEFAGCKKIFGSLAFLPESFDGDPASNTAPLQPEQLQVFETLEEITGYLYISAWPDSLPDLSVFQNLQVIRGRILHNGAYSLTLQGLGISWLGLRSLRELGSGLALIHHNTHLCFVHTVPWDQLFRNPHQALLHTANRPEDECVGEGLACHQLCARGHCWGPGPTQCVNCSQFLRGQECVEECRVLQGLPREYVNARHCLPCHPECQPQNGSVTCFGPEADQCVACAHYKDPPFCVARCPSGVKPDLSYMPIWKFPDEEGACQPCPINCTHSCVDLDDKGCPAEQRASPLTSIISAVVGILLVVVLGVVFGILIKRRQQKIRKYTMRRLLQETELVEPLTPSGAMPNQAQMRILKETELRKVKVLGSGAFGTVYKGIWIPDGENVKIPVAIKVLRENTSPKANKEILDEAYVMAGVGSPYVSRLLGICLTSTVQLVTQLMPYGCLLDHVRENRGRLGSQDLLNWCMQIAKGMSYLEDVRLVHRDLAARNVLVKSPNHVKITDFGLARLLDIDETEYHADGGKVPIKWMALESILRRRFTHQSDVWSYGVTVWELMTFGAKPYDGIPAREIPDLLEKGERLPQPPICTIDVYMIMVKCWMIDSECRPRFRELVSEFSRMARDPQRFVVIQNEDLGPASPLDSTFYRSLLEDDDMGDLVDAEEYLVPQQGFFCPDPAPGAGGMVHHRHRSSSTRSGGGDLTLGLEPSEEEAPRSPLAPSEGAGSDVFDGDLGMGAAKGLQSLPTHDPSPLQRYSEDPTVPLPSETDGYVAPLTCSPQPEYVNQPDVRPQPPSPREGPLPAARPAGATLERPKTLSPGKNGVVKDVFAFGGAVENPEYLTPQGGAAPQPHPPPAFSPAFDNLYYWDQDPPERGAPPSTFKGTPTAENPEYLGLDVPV

C[C@H](c1cccc(F)c1)n1ncc2cc(Nc3ncnn4ccc(COC[C@@H]5CNCCO5)c34)ccc21
IC50 [1]: 41 nM | IC50 [2]: 68 nM | IC50 (NCI-N87 [3]): 130 nM

Fc1cccc(Cn2ncc3cc(Nc4ncnn5ccc(COC6CCNCC6)c45)ccc32)c1
IC50 [1]: 70 nM | Stability (Liver): 0.02 nmol/min/mg | IC50 [2]: 73 nM | IC50 (NCI-N87 [3]): 330 nM | IC50 (A2780): 6000 nM

CN(C)CCCOCc1ccn2ncnc(Nc3ccc4c(cnn4Cc4cccc(F)c4)c3)c12
IC50 [1]: 560 nM | Stability (Liver): 0.12 nmol/min/mg | IC50 [2]: 620 nM

Fc1cccc(Cn2ncc3cc(Nc4ncnn5ccc(COCC6CCNCC6)c45)ccc32)c1
IC50 [1]: 120 nM | IC50 [2]: 130 nM | IC50 (NCI-N87 [3]): 720 nM | IC50 (A2780): 4900 nM

Cc1ccn2ncnc(Nc3ccc4c(cnn4Cc4ccccn4)c3)c12
IC50 [1]: 310 nM | IC50 [2]: 200 nM

NCCCCOCc1ccn2ncnc(Nc3ccc4c(cnn4Cc4cccc(F)c4)c3)c12
IC50 [1]: 130 nM | IC50 [2]: 160 nM

COC(=O)COCc1ccn2ncnc(Nc3ccc4c(cnn4Cc4cccc(F)c4)c3)c12
IC50 [1]: 280 nM | IC50 [2]: 460 nM | IC50 (NCI-N87 [3]): 1700 nM

Cc1ccn2ncnc(Nc3ccc4c(cnn4Cc4cccnc4)c3)c12
IC50 [1]: 250 nM | IC50 [2]: 1800 nM

NCCOCc1ccn2ncnc(Nc3ccc4c(cnn4Cc4cccc(F)c4)c3)c12
IC50 (NCI-N87 [3]): 1700 nM | IC50 (A2780): 8300 nM

Fc1cccc(Cn2ncc3cc(Nc4ncnn5ccc(COC[C@H]6CNCCO6)c45)ccc32)c1
IC50 [1]: 60 nM | IC50 [2]: 83 nM | IC50 (NCI-N87 [3]): 130 nM | IC50 (A2780): > 10000 nM

Fc1cccc(Cn2ncc3cc(Nc4ncnn5ccc(COC[C@@H]6CNCCO6)c45)ccc32)c1
IC50 (MAP kinase p38): > 50000 nM | IC50 [1]: 55 nM | IC50 [4]: 6500 nM | concentration at 4 h [5]: 5.8 µM | Papp [6]: 6.4 ×10⁻⁶ cm/s | fraction unbound at 10 µM [7]: 0.026 | Activity [8]: Dose-dependent effect | inhibition in vivo at 240 mg/kg (NCI-N87 [9]): 111% | inhibition in vivo at 60 mg/kg (NCI-N87 [10]): 51% | inhibition in vivo at 30 mg/kg (NCI-N87 [11]): 28% | IC50 [12]: > 5000 nM | inhibition in vivo at 120 mg/kg [13]: 71% | inhibition in vivo at 60 mg/kg [14]: 55% | IC50 [15]: > 10000 nM | inhibition in vivo at 240 mg/kg [16]: 91% | Activity (Mus musculus [17]): Non-toxic | inhibition in vivo at 120 mg/kg (NCI-N87 [18]): 70% | Activity (Mus musculus [19]): Non-toxic | inhibition in vivo at 30 mg/kg [20]: 21% | IC50 [21]: > 50000 nM | Stability (Liver): 0.07 nmol/min/mg | IC50 [2]: 61 nM | AUC (Mus musculus [22]): 29 µM·h | IC50 (NCI-N87 [3]): 83 nM | IC50 (A2780): 8700 nM

Fc1cccc(Cn2ncc3cc(Nc4ncnn5ccc(COCC6CNCCOC6)c45)ccc32)c1 (stereo not drawn)
IC50 [1]: 140 nM | IC50 [2]: 210 nM | IC50 (NCI-N87 [3]): 2000 nM | IC50 (A2780): > 10000 nM

Fc1cccc(COc2ccc(Nc3ncnn4ccc(COC[C@@H]5CNCCO5)c34)cc2Cl)c1
IC50 (NCI-N87 [3]): 610 nM

C[C@H](c1ccccc1)n1ncc2cc(Nc3ncnn4ccc(COC[C@@H]5CNCCO5)c34)ccc21
IC50 [1]: 130 nM | IC50 [2]: 120 nM | IC50 (NCI-N87 [3]): 660 nM

NCCCOCc1ccn2ncnc(Nc3ccc4c(cnn4Cc4cccc(F)c4)c3)c12
IC50 [1]: 60 nM | Stability (Liver): 0.01 nmol/min/mg | IC50 [2]: 64 nM | IC50 (NCI-N87 [3]): 640 nM | IC50 (A2780): 7400 nM

c1ccc(Cn2ncc3cc(Nc4ncnn5ccc(COC[C@@H]6CNCCO6)c45)ccc32)nc1
IC50 [1]: 380 nM | IC50 [2]: 500 nM | IC50 (NCI-N87 [3]): 240 nM

Fc1cccc(Cn2ncc3cc(Nc4ncnn5ccc(COC[C@H]6CCCNC6)c45)ccc32)c1
IC50 [1]: 170 nM | IC50 [2]: 190 nM | IC50 (NCI-N87 [3]): 980 nM | IC50 (A2780): 7400 nM

OCc1ccn2ncnc(Nc3ccc4c(cnn4Cc4cccc(F)c4)c3)c12
IC50 [1]: 110 nM | IC50 (HT-29): > 10000 nM | IC50 [2]: 120 nM | IC50 (NCI-N87 [3]): 7400 nM

COCc1ccn2ncnc(Nc3ccc4c(cnn4Cc4cccc(F)c4)c3)c12
IC50 [1]: 420 nM | Stability (Liver): 0.24 nmol/min/mg | IC50 [2]: 340 nM

Cc1ccn2ncnc(Nc3ccc4c(cnn4Cc4cccc(F)c4)c3)c12
IC50 [1]: 88 nM | IC50 (HT-29): > 10000 nM | Stability (Liver): 0.14 nmol/min/mg | IC50 [2]: 81 nM | IC50 (NCI-N87 [3]): 380 nM

NC(=O)COCc1ccn2ncnc(Nc3ccc4c(cnn4Cc4cccc(F)c4)c3)c12
IC50 [1]: 110 nM | IC50 [2]: 140 nM | IC50 (NCI-N87 [3]): 1700 nM | IC50 (A2780): > 10000 nM

C[C@@H](c1cccc(F)c1)n1ncc2cc(Nc3ncnn4ccc(COC[C@@H]5CNCCO5)c34)ccc21
IC50 [1]: 510 nM | IC50 [2]: 400 nM

O=C(O)COCc1ccn2ncnc(Nc3ccc4c(cnn4Cc4cccc(F)c4)c3)c12
IC50 [1]: 18 nM | IC50 [2]: 30 nM | IC50 (NCI-N87 [3]): > 10000 nM | IC50 (A2780): > 10000 nM

c1cncc(Cn2ncc3cc(Nc4ncnn5ccc(COC[C@@H]6CNCCO6)c45)ccc32)c1
IC50 [1]: 410 nM | IC50 [2]: 810 nM | IC50 (NCI-N87 [3]): 550 nM

Cc1ccn2ncnc(Nc3ccc4c(cnn4Cc4ccccc4)c3)c12
IC50 [1]: 110 nM | IC50 [2]: 86 nM

Cc1ccn2ncnc(Nc3ccc(F)c(Cl)c3)c12
IC50 [1]: > 1000 nM

Fc1cccc(Cn2ncc3cc(Nc4ncnn5ccc(COC[C@@H]6COCCN6)c45)ccc32)c1
IC50 [1]: 590 nM | IC50 [2]: 640 nM | IC50 (NCI-N87 [3]): 3000 nM | IC50 (A2780): > 10000 nM

Cc1ccn2ncnc(Nc3ccc(OCc4cccc(F)c4)c(Cl)c3)c12
IC50 [1]: 430 nM | IC50 [2]: 250 nM

Cc1ccn2ncnc(Nc3ccc4[nH]ncc4c3)c12
IC50 [1]: > 1000 nM | IC50 [2]: 210 nM

COCCOCc1ccn2ncnc(Nc3ccc4c(cnn4Cc4cccc(F)c4)c3)c12
IC50 [1]: 420 nM

C[C@@H](c1ccccc1)n1ncc2cc(Nc3ncnn4ccc(COC[C@@H]5CNCCO5)c34)ccc21
IC50 [1]: 850 nM | IC50 [2]: 690 nM | IC50 (NCI-N87 [3]): 2200 nM

COc1cn2ncnc(Nc3ccc4c(cnn4Cc4cccc(F)c4)c3)c2c1COC[C@@H]1CNCCO1
IC50 [1]: 250 nM | IC50 [2]: 430 nM | IC50 (NCI-N87 [3]): 3400 nM

— ChEMBL document CHEMBL1139130, “New C-5 substituted pyrrolotriazine dual inhibitors of EGFR and HER2 protein tyrosine kinases” (Bioorg Med Chem Lett, 2007)
